Results taken from ChEMBL document CHEMBL1671680, “Pradimicin S, a highly soluble nonpeptidic small-size carbohydrate-binding antibiotic, is an anti-HIV drug lead for both microbicidal and systemic use” (Antimicrob Agents Chemother, 2010).
Activity calls are given as the source filed them. No cut-off for these calls is given here.

Assays:
[1] = Cytotoxicity against human U87 cells after 3 to 4 days; type: cell-based, U-87MG ATCC
Outline: (§1)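 Cells seeded at 20,000–75,000 per well with compound dilutions, incubated 3–4 days at 37°C, and counted on a Coulter particle counter; CC50 is the concentration inhibiting proliferation by 50%.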

[2] = Antiviral activity against SIV mac251 infected in human HUT78 cells assessed as prevention of syncytium formation between persistently SIV mac251-infected HUT-78 cells and uninfected CEM cells after 3 to 4 days by ELISA; type: functional, cell-based, Simian immunodeficiency virus - mac; settings: Simian immunodeficiency virus, 251, CCRF-CEM
[3] = system: Human immunodeficiency virus 1; experiment: Antiviral activity against X4 tropic HIV-1 3B infected in human Raji cells expressing DC-SIGN gene assessed as prevention of syncytium formation between persistently HIV-1 3B-infected Raji cells and uninfected human C8166 cells after 36 to 42 hrs by microscopic analysis; type: functional, organism-based; settings: Human immunodeficiency virus 1, 3B
Outline: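 Raji/DC-SIGN cells exposed 60 min to HIV-1 IIIB (2.2 × 10^6 pg/ml p24), washed by two centrifugations, then plated with compound dilutions and C8166 cells (10^7/ml, 50 μl); cocultures at 37°C scored microscopically for syncytia at ~36–48 h.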

[4] = system: Human immunodeficiency virus 1; experiment: Binding affinity to HIV-1 HXB2 gp41 after 6 mins by SPR analysis
[5] = Binding affinity to HIV-1 3B gp120 after 6 mins by SPR analysis in presence of 10 mM CaCl2; parameters: species or system Human immunodeficiency virus 1
[6] = Binding affinity to HIV-1 HXB2 gp41 after 6 mins by SPR analysis in presence of 10 mM CaCl2; parameters: species or system Human immunodeficiency virus 1
PBMC [7] = experiment: Immunostimulatory activity against human PBMC assessed as IL-10 production at 21 uM after 72 hrs; type: functional, cell-based
Outline: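 PBMCs and PHA blasts from three donors (three independent experiments) cultured with 21 μM compound; supernatants collected at 72 h; cytokines quantified with the Bio-Plex human 27-plex bead immunoassay.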

PBMC [8] = experiment: Immunostimulatory activity against human PBMC assessed as eotoxin production at 21 uM after 72 hrs; type: functional, cell-based
Outline: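 In three independent experiments, PBMCs and PHA-blasts from three donors were cultured with compound for 72 h. Supernatants were analysed with a bead-based 27-plex human cytokine immunoassay covering interleukins, chemokines, growth factors, IFN-γ and TNF-α.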

PBMC [9] = experiment: Immunostimulatory activity against human PBMC assessed as MIP-1alpha production at 21 uM after 72 hrs; type: functional, cell-based
Outline: (§2)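 Unstimulated PBMCs and PHA-blasts from three donors, in three independent experiments, cultured with test compound at 20 μg/ml (21 or 22 μM). Supernatants collected after 72 h. The cytokine profile was read on a Bio-Plex 27-plex human cytokine bead immunoassay, using beads coupled to cytokine-specific monoclonal antibodies and run per the kit instructions.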

PBMC [10] = experiment: Immunostimulatory activity against human PBMC assessed as MIP-1beta production at 21 uM after 72 hrs; type: functional, cell-based; outline: as §2
PBMC [11] = experiment: Immunostimulatory activity against human PBMC assessed as IL1-beta production at 22 uM after 72 hrs; type: functional, cell-based; outline: as §2
PBMC [12] = experiment: Immunostimulatory activity against human PBMC assessed as G-CSF production at 22 uM after 72 hrs; type: functional, cell-based
PBMC [13] = experiment: Immunostimulatory activity against human PBMC assessed as MCP-1 production at 22 uM after 72 hrs; type: functional, cell-based; outline: as §2
PBMC [14] = experiment: Immunostimulatory activity against human PBMC assessed as MIP-1alpha production at 22 uM after 72 hrs; type: functional, cell-based; outline: as §2
PBMC [15] = experiment: Immunostimulatory activity against human PBMC assessed as suppression of IL-4 production at 21 uM after 72 hrs; type: functional; outline: as §2
PBMC [16] = experiment: Immunostimulatory activity against human PBMC assessed as suppression of G-CSF production at 21 uM after 72 hrs; type: functional; outline: as §2
PBMC [17] = experiment: Immunostimulatory activity against human PBMC assessed as suppression of IL-2 production at 22 uM after 72 hrs; type: functional; outline: as §2
PBMC [18] = experiment: Immunostimulatory activity against human PBMC assessed as suppression of IL-4 production at 22 uM after 72 hrs; type: functional; outline: as §2
[19] = system: Human immunodeficiency virus 2; experiment: Antiviral activity against X4 tropic HIV-2 BV-5061 W infected in human PBMC assessed as inhibition of viral replication […] by ELISA; type: functional, organism-based; settings: Human immunodeficiency virus 2, BV-5061
Outline: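 PHA-stimulated (2 μg/ml, 3 days) donor PBMC blasts seeded at 0.5 × 10^6 cells/well with compound dilutions in RPMI 1640 + 10% FCS + IL-2 (25 U/ml); virus added at 250 pg p24 or p27/ml final; supernatant p24 (HIV-1) or p27 (HIV-2) antigen measured by ELISA at day 12; EC50 from antigen reduction.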

[20] = system: Human immunodeficiency virus 1; experiment: Ratio of EC90 to EC50 for R5 tropic HIV-1 clade A/E isolate ID12 infected in human PBMC; type: functional
[21] = system: Human immunodeficiency virus 1; experiment: Ratio of EC90 to EC50 for X4 tropic HIV-1 Bal infected in human PBMC; type: functional; settings: in the assay text read “R5 tropic” for “X4 tropic”
Outline: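 PBMCs from healthy donors were PHA-stimulated (2 μg/ml, 3 days, 37°C), then seeded at 0.5 × 10^6 per well with compound dilutions in RPMI 1640 with 10% FCS and IL-2 (25 U/ml). Virus was added at 250 pg p24 or p27/ml final. On day 12, supernatant HIV-1 p24 or HIV-2 p27 was measured by ELISA, giving EC50 and EC90.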

[22] = Cytotoxicity against mouse L1210 cells after 3 to 4 days; type: cell-based
[23] = Cytotoxicity against human Molt4 cells after 3 to 4 days; type: cell-based; settings: MOLT-4 cells; outline: as §1
[24] = Antiviral activity against SIV mac251 infected in human MT4 cells assessed as inhibition of virus-induced cytopathicity after 7 days by trypan blue staining; type: functional, cell-based, Simian immunodeficiency virus - mac; settings: Simian immunodeficiency virus, 251, MT4, 168 h
Outline: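 MT-4 cells (5 × 10^5/ml) infected with SIV at 100 CCID50/ml, mixed 1:1 with compound dilutions, incubated at 37°C; viable cells in infected and mock-infected cultures counted by trypan blue; EC50 and CC50 are concentrations reducing viable cell number by 50% in each.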

[25] = system: Human immunodeficiency virus 1; experiment: Antiviral activity against R5 tropic HIV-1 clade B isolate US2 infected in human PBMC assessed as inhibition of viral replication […] by ELISA; type: functional, organism-based; settings: Human immunodeficiency virus 1, clade B isolate US2
Outline: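 PBMCs from healthy donors were stimulated with PHA (2 μg/ml) for 3 days, then seeded at 0.5 × 10^6 cells/well in RPMI 1640 with 10% FCS, IL-2 (25 U/ml) and compound. Virus was added at a final 250 pg p24/ml. Supernatant was taken at day 12 for p24 antigen ELISA.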

[26] = system: Human immunodeficiency virus 1; experiment: Antiviral activity against R5 tropic HIV-1 clade F isolate BZ163 infected in human PBMC assessed as inhibition of viral replication after 12 days by ELISA; settings: Human immunodeficiency virus 1, clade F isolate BZ163, 12 days
[27] = system: Human immunodeficiency virus 1; experiment: Antiviral activity against R5 tropic HIV-1 clade A/E isolate ID12 infected in human PBMC assessed as inhibition of viral replication after 12 days by ELISA; settings: Human immunodeficiency virus 1, clade A/E isolate ID12, 12 days

CN[C@@H]1[C@H](O[C@@H]2OC[C@@H](O)[C@H](O)[C@H]2O)[C@@H](O)[C@H](O[C@H]2c3cc(C)c(C(=O)N[C@H](C)C(=O)O)c(O)c3-c3c(cc4c(c3O)C(=O)c3cc(OC)cc(O)c3C4=O)[C@@H]2O)O[C@@H]1C [PRADIMICIN A]
CC50 [1]: > 50 µM | EC50 [2]: 4.3 µM | EC50 [3]: 5.4 µM | Activity [4]: inactive | Kd [5]: 0.41 µM | Kd [6]: 14.9 µM | Activity (PBMC [7]): inactive | Activity (PBMC [8]): inactive | Activity (PBMC [9]): inactive | Activity (PBMC [10]): inactive | Activity (PBMC [11]): inactive | Activity (PBMC [12]): inactive | Activity (PBMC [13]): inactive | Activity (PBMC [14]): inactive | fold change (FC) (PBMC [15]): 2 | fold change (FC) (PBMC [16]): 2 | fold change (FC) (PBMC [17]): 4 | fold change (FC) (PBMC [18]): 2 | EC50 [19]: 4.3 µM | Ratio [20]: 2 | Ratio [21]: 2 | CC50 [22]: > 50 µM | CC50 [23]: > 50 µM | EC50 [24]: 5 µM | EC50 [25]: 6 µM | EC50 [26]: 8 µM | EC50 [27]: 4.7 µM

CN[C@@H]1[C@H](O[C@@H]2O[C@H](CO)[C@@H](O)[C@H](OS(=O)(=O)O)[C@H]2O)[C@@H](O)[C@H](O[C@H]2c3cc(C)c(C(=O)N[C@H](C)C(=O)O)c(O)c3-c3c(cc4c(c3O)C(=O)c3cc(OC)cc(O)c3C4=O)[C@@H]2O)O[C@@H]1C [PRADIMICIN S]
CC50 [1]: > 230 µM | EC50 [2]: 12 µM | EC50 [3]: 5.1 µM | Activity [4]: inactive | Kd [5]: 0.4 µM | Kd [6]: 9.93 µM | Activity (PBMC [7]): inactive | Activity (PBMC [8]): inactive | Activity (PBMC [9]): inactive | Activity (PBMC [10]): inactive | Activity (PBMC [11]): inactive | Activity (PBMC [12]): inactive | Activity (PBMC [13]): inactive | Activity (PBMC [14]): inactive | fold change (FC) (PBMC [15]): 2 | fold change (FC) (PBMC [16]): 2 | fold change (FC) (PBMC [17]): 4 | fold change (FC) (PBMC [18]): 2 | EC50 [19]: 3.1 µM | Ratio [20]: 2 | Ratio [21]: 2 | CC50 [22]: > 230 µM | CC50 [23]: > 230 µM | EC50 [24]: 8.1 µM | EC50 [25]: 11 µM | EC50 [26]: 17 µM | EC50 [27]: 15 µM
